DENV2 CPE rescue = inhibitors of DENV2 cytopathic effect, primary screen, cell-based, plate reader, single concentration | 350,000 tested, 1.7% active | CPE inhibition, % at 9.99 µM | DENV2-infected cells, cytopathic effect rescue | AID 651640, 2012; in the data active means CPE inhibition above about 20%, passing the limit was not always enough; inconclusive means no clear call, values can overlap the other calls; tested in BHK-21 cells
C2C12 statin = suppressors of statin myotoxicity in C2C12 myotubes, primary screen, cell-based, single point, plate reader. C2C12 myotubes + simvastatin, ATP luminescence, 48 h; scaled: DMSO 0, geranylgeraniol control 100. AID 602340, 2012. rescue of ATP level, % at 7.49 µM. 330,000 tested, 0.78% active;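 active means mean ATP rescue above about 67%, or every replicate alone reaching that limit, limit read from the data, passing the limit was not always enough; inconclusive means no clear call, values can overlap the other calls; inactive means mean under the limit and some replicate under it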;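 further: myotubes were challenged with 10 µM simvastatin during compound exposure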
PDI turbidity = inhibitors of human PDI, primary screen, biochemical, turbidity, single point, plate reader. inhibition, % at 10 µM. Protein disulfide-isomerase (Homo sapiens), P07237. 350,000 tested, 0.052% active. PDI insulin aggregation turbidity, A650, 90 min;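 active means mean inhibition across replicates of 30% or more, whatever share of single replicates reach that level; inconclusive means mean inhibition below 30% while every single replicate reaches 30%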
ERp5 block = inhibitors of ERp5-driven insulin aggregation, primary screen, biochemical, turbidity, absorbance 650 nm, single point | Protein disulfide-isomerase A6 (Homo sapiens), Q15084 | 90 min | inhibition, % at 9.99 µM | 350,000 tested, 0.05% active;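 active means mean replicate inhibition above about 25%, with every replicate also reaching it, limit read from the data, passing the limit was not always enough; inconclusive means only one of those two criteria met; inactive means neither criterion met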
Target sequence (Q15084 whole entry, looked up): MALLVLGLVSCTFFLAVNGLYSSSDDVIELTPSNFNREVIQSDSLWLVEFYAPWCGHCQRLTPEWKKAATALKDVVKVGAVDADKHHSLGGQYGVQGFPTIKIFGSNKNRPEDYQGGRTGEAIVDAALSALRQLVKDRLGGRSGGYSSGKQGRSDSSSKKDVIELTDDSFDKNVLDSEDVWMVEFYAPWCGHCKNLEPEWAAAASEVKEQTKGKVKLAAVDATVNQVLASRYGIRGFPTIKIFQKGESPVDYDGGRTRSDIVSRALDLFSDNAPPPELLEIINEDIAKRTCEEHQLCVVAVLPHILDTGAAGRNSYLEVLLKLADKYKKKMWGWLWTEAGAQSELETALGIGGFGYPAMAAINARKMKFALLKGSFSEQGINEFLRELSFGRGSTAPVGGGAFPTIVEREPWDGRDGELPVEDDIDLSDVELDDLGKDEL
F508del corr = F508del CFTR correction, initial screen, CFBE line, single point. CFBE cells, YFP halide quenching; stimulated with forskolin plus potentiator P3; % fluorescence drop versus neutral controls. AID 720511, 2013. 350,000 tested, 0.36% active. activity (quench increase), % at 7.58 µM;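 active means mean added fluorescence quench of at least 8% versus neutral control, with both replicates also reaching 8%; inconclusive means only one of the mean or replicate conditions met; inactive means mean below 8% and not both replicates reaching 8%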;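 further: cells transiently co-express mutant CFTR-F508del with the halide-sensitive YFP; corrector assay measuring rescue of mutant channel to the surface after 24 h compound exposure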
Cneo AK release = Cryptococcus neoformans cell lysis inducers, primary screen, AK release luminescence, single concentration | AID 651654, 2012 | C. neoformans lysis, adenylate kinase release luminescence, 4 h; normalised: neutral wells 0, clomiphene wells 100 | 360,000 tested, 0.2% active | lysis activity, % at 15 µM;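 active means mean lysis activity across replicates of at least 80%, whatever share of replicates individually reach that level; inactive means mean lysis activity below 80%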
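Schedule: static 4 h at 37 °C with compound, 1 h detection; system: C. neoformans cells; benchmarks: Clomiphene as positive control; buffer or medium: fresh YPD medium; measure: luminescence rise reflecting yeast cell lysis; measured by: luminescent adenylate kinase detection reagent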
A number is an active result; 0 = inactive; ? = inconclusive; - = no result shown. Compounds with a hit are over-represented: about 2.3% of the library has one in this group of screens.

SMILES	DENV2 CPE rescue	C2C12 statin	PDI turbidity	ERp5 block	F508del corr	Cneo AK release
C[C@@H]1CN([C@@H](C)CO)C(=O)Cc2cc(NC(=O)Cn3cnnn3)ccc2O[C@H]1CN(C)Cc1ccc(Oc2ccccc2)cc1	0	?	-	0	0	0
COc1cc(/C=C(\CC(=O)O)c2nc3ccccc3s2)ccc1OCC(=O)Nc1ccccc1F	0	0	0	0	17.6	0
C[C@H](CO)N1C[C@H](C)[C@H](CN(C)C(=O)Nc2ccc(F)cc2)Oc2ncc(/C=C/c3ccccc3)cc2C1=O	0	-	-	0	0	-
COc1ccc2c3c(n(C)c2c1)[C@@H](CO)N(Cc1cc(F)ccc1F)CC31CN(C(=O)C2CC2)C1	38	-	-	0	0	-
O=C(C[C@@H]1C[C@@H]2c3cc(NS(=O)(=O)c4ccc(F)cc4)ccc3O[C@@H]2[C@H](CO)O1)NCC1CC1	0	0	-	-	0	0
Cc1nnc(N2CCN(c3ccccc3)CC2)[nH]c1=O	-	98	0	-	-	0
C=CCN=C(NC#N)SCc1ccccc1	-	0	0	-	-	0
COCC(=O)Nc1ccc2c(c1)OC[C@@H](C)N(Cc1ccccc1)C[C@@H](C)[C@H](OC)CN(C)C2=O	0	-	-	0	0	-
O=C(C[C@H]1CC[C@H]2[C@@H](COC[C@H](O)CN2C(=O)Nc2ccc(F)cc2)O1)NCCc1ccncc1	0	0	-	0	0	0
C[C@H]1CN([C@@H](C)CO)C(=O)Cc2cc(NS(=O)(=O)c3ccc(Cl)cc3)ccc2O[C@@H]1CN(C)CC1CCCCC1	-	112.4	-	-	0	-
Cc1c(Cl)cnc(NC(=O)COC(=O)Cc2coc3ccc4ccccc4c23)c1Cl	86	-	0	0	-	0
Cc1cccnc1-n1c(CCN2C(=O)c3ccccc3C2=O)nc2ccccc2c1=O	-	72	0	-	-	0
COc1ccc(C(=O)Nc2cccc(/C=C(\CCC(=O)O)c3nc4ccccc4s3)c2)cc1	0	0	0	0	0	0
CNc1c2cccc(C)c2nc2c(C(=O)NCCN(C)C)cccc12	0	-	0	0	19	-
CC(C)NC(=O)N(C)C[C@@H]1OCCCC[C@H](C)Oc2ccc(NC(=O)c3ccccc3)cc2C(=O)N([C@H](C)CO)C[C@@H]1C	0	-	-	0	0	-
O=C(CSC1=NNC(c2ccccn2)S1)Nc1ccccc1 (stereo not drawn)	0	-	0	0	11	0
COCCN=C1Sc2nc3c(C)cccc3cc2CN1Cc1ccco1	-	114	0	-	-	0
C[C@H](CO)N1C[C@H](C)[C@@H](CN(C)CC2CC2)Oc2ccc(NC(=O)Nc3ccc(F)cc3)cc2CC1=O	0	0	-	0	0	0
CCCCC1=CC2=CC(=O)C(C)(OC(=O)CC)C(=O)C2=CN1CCc1c[nH]c2ccccc12 (stereo not drawn)	20	0	0	0	0	0
CNC(=O)C1CC(=O)N(c2ccc(OCC(=O)Nc3ccccc3)cc2)C1 (stereo not drawn)	0	0	0	0	10	0
OC1(c2ccc(Cl)cc2)CCN(Cc2c[nH]c3ccccc23)CC1	56	0	0	0	0	0
COc1ccc2c(c1)c1nnc(SCC(=O)Nc3ccccc3F)nc1n2C	51.1	0	0	0	-	0
O=C(C[C@@H]1CC[C@@H](NC(=O)NC2CCCC2)[C@@H](CO)O1)NCc1ccc(F)cc1	0	0	-	0	0	0
COCC#Cc1ccc2c(c1)O[C@@H](CN(C)Cc1ccccc1)[C@H](C)CN([C@H](C)CO)S2(=O)=O	23	0	-	0	0	0
COCC#Cc1cnc2c(c1)C(=O)N([C@@H](C)CO)C[C@H](C)[C@@H](CN(C)C(=O)NC1CCCC1)O2	0	0	-	50	0	0
SMILES	DENV2 CPE rescue	C2C12 statin	PDI turbidity	ERp5 block	F508del corr	Cneo AK release
C[C@@H](CN1C2=NC[C@H](Cc3ccc(O)cc3)N2C[C@H]1Cc1ccc(O)cc1)NC(=O)CCC1CCCCC1	0	0	47	0	0	0
C[C@H](CO)N1C[C@H](C)[C@@H](CN(C)S(=O)(=O)c2ccc(Cl)cc2)Oc2c(NS(=O)(=O)c3ccccc3)cccc2C1=O	0	0	-	0	0	0
COc1ccccc1NC(=O)CN1CCOCC1	74.9	0	0	0	0	0
COc1ccc(NC(=O)N(C)C[C@@H]2Oc3ncc(-c4ccc(C#N)cc4)cc3C(=O)N([C@H](C)CO)C[C@H]2C)cc1	0	0	-	0	0	0
COc1ccc(NC(=S)NCC2CCCO2)c(OC)c1 (stereo not drawn)	-	91	0	-	-	0
O=C(Nc1ccc(F)cc1)N1C[C@H]2[C@@H](c3ccccc31)[C@@H](CO)N2Cc1ccccc1	0	0	-	0	0	0
CC1=C(O)C(=O)C(C2=C(O)C(=O)C(C)=C(O)C2=O)=C(O)C1=O	0	0	-	0	0	0
COCC#Cc1ccc2c(c1)O[C@H](CN(C)Cc1ccccc1)[C@@H](C)CN([C@H](C)CO)S2(=O)=O	28	0	-	0	0	0
CCCNC(=O)Nc1ccc2c(c1)C(=O)N(C)C[C@H](OC)[C@H](C)CN(C(C)=O)[C@H](C)CO2	0	0	-	0	0	0
O=C(Nc1cccc(F)c1)C1CCCN(c2cnccn2)C1 (stereo not drawn)	0	0	0	0	0	0
O=C(Cn1cnc2c(nnn2Cc2ccc(F)cc2)c1=O)NC1CCCC1	-	140.7	0	-	-	0
COc1ccc(NC(=O)N(C)C[C@@H]2OCCCC[C@@H](C)Oc3ccc(NC(=O)Nc4ccccc4)cc3C(=O)N([C@H](C)CO)C[C@@H]2C)cc1	39	-	-	0	0	0
CC(=O)c1ccc(NC(=O)Nc2sc(NS(=O)(=O)c3ccccc3)nc2C)cc1	0	100	0	0	0	0
Cc1ccc(S(=O)(=O)CCC(=O)NCc2ccccc2Cl)cc1	-	-	0	0	0	-
CO[C@H]1CC[C@H]2CCN(C)C(=O)C[C@@H](c3ccccc3)CN(C)C(=O)c3cc(C#N)ccc3OC[C@H]1O2	0	0	-	0	-	0
C=CCN=C(NC#N)SCC(=O)c1cccc(OC)c1	0	112	0	0	0	-
C[C@H](CO)N1C[C@H](C)[C@H](CN(C)C(=O)CCCN(C)C)OCCCC[C@H](C)Oc2ccc(NS(=O)(=O)c3ccc(F)cc3)cc2C1=O	0	-	-	0	0	0
CCN1CCN(Cc2ccc(NC(=O)c3cc(NC(=O)c4cc(C)on4)cc(OC)c3)cc2C(F)(F)F)CC1	0	0	0	0	0	0
CC1=C(C(=O)N(C(C)C)C(C)C)CC(CC(=O)NC2CCCCC2)C(=O)N1CCCN1CCCC1=O (stereo not drawn)	0	0	-	0	0	0
C[C@H](CO)N1C[C@H](C)[C@H](CN(C)Cc2cccc(C(F)(F)F)c2)OCc2ccccc2-c2ccccc2C1=O	0	-	-	0	0	-
O=C(Nc1ccc2nn(-c3ccc(F)cc3)nc2c1)c1cccnc1	0	-	0	0	0	-

Screening results as filed in PubChem.
